Experimental data from ChEMBL document CHEMBL1759963, “Synthesis and biological evaluation of 4-styrylcoumarin derivatives as inhibitors of TNF-α and IL-6 with anti-tubercular activity” (2011).

Tests used:
Assay type in all cases: functional
THP-1 [1] = test: Antiinflammatory activity in human THP1 cells assessed as inhibition of LPS-induced TNFalpha production at 10 uM after 24 hrs by ELISA; details: THP-1, 24 h
Method in brief: (§1)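 THP-1 cells grown in RPMI 1640 with 10% FBS, penicillin and streptomycin, then differentiated with PMA. Test compound or vehicle (0.5% DMSO) added and preincubated 30 min at 37 °C. LPS (E. coli 0127:B8) then added and cells incubated 24 h at 37 °C, 5% CO2. Supernatant TNF-α and IL-6 measured by ELISA. Cytotoxicity checked in parallel by CCK-8. Percent inhibition versus control.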

THP-1 [2] = test: Antiinflammatory activity in human THP1 cells assessed as inhibition of LPS-induced IL6 production at 10 uM after 24 hrs by ELISA; details: THP-1, 24 h; method in brief: as §1
[3] = test system: Mycobacterium tuberculosis; test: Antitubercular activity against Mycobacterium tuberculosis H37Rv ATCC 27294 at 6.25 ug/ml by microplate alamar blue assay
Method in brief: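 Primary screen against M. tuberculosis H37Rv (ATCC 27294) in BACTEC 12B medium by microplate Alamar Blue assay. Tested at 6.25 µg/mL or molar equivalent of the highest-MW compound in the congener series. Fluorescent compounds instead tested in the BACTEC 460 radiometric system.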

N#Cc1c(/C=C/c2ccccc2)c2cc(Cl)ccc2oc1=O
inhibition at 10 µM (THP-1 [1]): 32%
inhibition at 10 µM (THP-1 [2]): 87%
inhibition at 6.25 µg/mL [3]: 55%

N#Cc1c(/C=C/c2ccc(F)cc2)c2cc(Cl)ccc2oc1=O
inhibition at 10 µM (THP-1 [1]): 0%
inhibition at 10 µM (THP-1 [2]): 61%

N#Cc1c(/C=C/c2ccccc2Cl)c2cc(Cl)ccc2oc1=O
inhibition at 10 µM (THP-1 [1]): 0%
inhibition at 10 µM (THP-1 [2]): 19%

N#Cc1c(/C=C/c2cccc(Cl)c2)c2cc(Cl)ccc2oc1=O
inhibition at 10 µM (THP-1 [1]): 0%
inhibition at 10 µM (THP-1 [2]): 21%
inhibition at 6.25 µg/mL [3]: 69%

N#Cc1c(/C=C/c2ccc(Cl)cc2)c2cc(Cl)ccc2oc1=O
inhibition at 10 µM (THP-1 [1]): 0%
inhibition at 10 µM (THP-1 [2]): 4%

N#Cc1c(/C=C/c2cccc(Br)c2)c2cc(Cl)ccc2oc1=O
inhibition at 10 µM (THP-1 [1]): 0%
inhibition at 10 µM (THP-1 [2]): 2%
inhibition at 6.25 µg/mL [3]: 23%

N#Cc1c(/C=C/c2ccccc2[N+](=O)[O-])c2cc(Cl)ccc2oc1=O
inhibition at 10 µM (THP-1 [1]): 0%
inhibition at 10 µM (THP-1 [2]): 14%
inhibition at 6.25 µg/mL [3]: 11%

N#Cc1c(/C=C/c2cccc([N+](=O)[O-])c2)c2cc(Cl)ccc2oc1=O
inhibition at 10 µM (THP-1 [1]): 0%
inhibition at 10 µM (THP-1 [2]): 72%
inhibition at 6.25 µg/mL [3]: 69%

N#Cc1c(/C=C/c2cccc(O)c2)c2cc(Cl)ccc2oc1=O
inhibition at 10 µM (THP-1 [1]): 23%
inhibition at 10 µM (THP-1 [2]): 39%

N#Cc1c(/C=C/c2ccc(O)cc2)c2cc(Cl)ccc2oc1=O
inhibition at 10 µM (THP-1 [1]): 0%
inhibition at 10 µM (THP-1 [2]): 73%

COc1ccccc1/C=C/c1c(C#N)c(=O)oc2ccc(Cl)cc12
inhibition at 10 µM (THP-1 [1]): 19%
inhibition at 10 µM (THP-1 [2]): 17%
inhibition at 6.25 µg/mL [3]: 24%

COc1ccc(/C=C/c2c(C#N)c(=O)oc3ccc(Cl)cc23)cc1
inhibition at 6.25 µg/mL [3]: 33%

COc1ccc(/C=C/c2c(C#N)c(=O)oc3ccc(Cl)cc23)cc1OC
inhibition at 10 µM (THP-1 [1]): 0%
inhibition at 10 µM (THP-1 [2]): 40%
inhibition at 6.25 µg/mL [3]: 63%

COc1cc(/C=C/c2c(C#N)c(=O)oc3ccc(Cl)cc23)cc(OC)c1OC
inhibition at 10 µM (THP-1 [1]): 38%
inhibition at 10 µM (THP-1 [2]): 8%
inhibition at 6.25 µg/mL [3]: 87%

N#Cc1c(/C=C/c2cccc(Oc3ccccc3)c2)c2cc(Cl)ccc2oc1=O
inhibition at 10 µM (THP-1 [1]): 0%
inhibition at 10 µM (THP-1 [2]): 11%
inhibition at 6.25 µg/mL [3]: 72%

CSc1ccc(/C=C/c2c(C#N)c(=O)oc3ccc(Cl)cc23)cc1
inhibition at 10 µM (THP-1 [1]): 0%
inhibition at 10 µM (THP-1 [2]): 15%

C=Cc1ccccc1/C=C/c1c(C#N)c(=O)oc2ccc(Cl)cc12
inhibition at 10 µM (THP-1 [1]): 52%
inhibition at 10 µM (THP-1 [2]): 0%

N#Cc1c(/C=C/c2c3ccccc3cc3ccccc23)c2cc(Cl)ccc2oc1=O
inhibition at 6.25 µg/mL [3]: 81%

N#Cc1c(/C=C/c2ccco2)c2cc(Cl)ccc2oc1=O
inhibition at 10 µM (THP-1 [1]): 9%
inhibition at 10 µM (THP-1 [2]): 0%
inhibition at 6.25 µg/mL [3]: 63%

N#Cc1c(/C=C/c2c[nH]c3ccccc23)c2cc(Cl)ccc2oc1=O
inhibition at 10 µM (THP-1 [1]): 31%
inhibition at 10 µM (THP-1 [2]): 0%

CN(C)c1ccc(/C=C/c2c(C#N)c(=O)oc3ccc(Cl)cc23)cc1
inhibition at 10 µM (THP-1 [1]): 33%
inhibition at 10 µM (THP-1 [2]): 0%
inhibition at 6.25 µg/mL [3]: 79%

COc1cccc(/C=C/c2c(C#N)c(=O)oc3ccc(Cl)cc23)c1
inhibition at 10 µM (THP-1 [1]): 73%
inhibition at 10 µM (THP-1 [2]): 0%
inhibition at 6.25 µg/mL [3]: 31%
